One test addresses Substance-P receptor (Homo sapiens, UniProt P25103). Nature of the test: Displacement of [3H]Sar-Met substance P from human recombinant NK1 receptor expressed in CHO cells. The test is classed as cell-based. Summed up:
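Membranes from CHO cells expressing recombinant human NK1 receptor. Radioligand was [³H]-Sar-Met substance P at about its experimentally derived Kd. Ki was calculated with the Cheng–Prusoff equation. Values are the mean of two or three independent determinations.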
Background: Loss of bound radioactivity is the signal in a displacement assay; it reports binding, not function.

The subject of the next test is Meriones unguiculatus. Nature of the test: Inhibition of GR-73632-induced foot tapping in Mongolian gerbil at 1 mg/kg, po after 4 hrs. The class given is functional. An outline of the steps: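 Female Mongolian gerbils were dosed orally in 0.4% methylcellulose/distilled water before icv injection of GR73632 (3 pmol in 5 μl). After recovery from anaesthesia, animals were placed in clear boxes for 5 min. Duration of rhythmic hind-foot tapping was timed and expressed as percent decrease (% inhibition).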

Test [1] has as its target T1, Neuromedin-K receptor (Homo sapiens, UniProt P29371).
T1 sequence (P29371 whole entry): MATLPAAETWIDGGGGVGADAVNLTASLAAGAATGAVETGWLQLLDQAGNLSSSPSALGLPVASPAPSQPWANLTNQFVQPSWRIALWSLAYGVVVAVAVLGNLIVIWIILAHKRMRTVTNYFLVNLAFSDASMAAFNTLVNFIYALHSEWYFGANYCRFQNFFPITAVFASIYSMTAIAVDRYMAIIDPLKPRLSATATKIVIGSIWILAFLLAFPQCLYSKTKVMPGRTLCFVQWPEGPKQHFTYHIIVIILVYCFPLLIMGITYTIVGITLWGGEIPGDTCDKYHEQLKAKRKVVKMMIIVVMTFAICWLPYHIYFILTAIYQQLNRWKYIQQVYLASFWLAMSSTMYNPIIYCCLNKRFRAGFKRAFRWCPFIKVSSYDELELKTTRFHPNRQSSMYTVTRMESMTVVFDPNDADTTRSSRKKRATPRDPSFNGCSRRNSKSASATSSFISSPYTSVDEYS
As to the kind of experiment: Displacement of [3H]neurokinin B from human recombinant NK3 receptor in CHO cells. The note with it: in the assay text read “[125I]neurokinin B” for “[3H]neurokinin B”. The class given is cell-based. Summed up:
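Membrane preparations came from CHO cells expressing recombinant human NK3 receptor. Labelled neurokinin B ligand was used near its experimentally derived Kd. Ki was obtained by the Cheng–Prusoff equation. Values are the average of two or three independent determinations.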

In test [2] the target is T2, Substance-K receptor (Homo sapiens) (UniProt P21452).
T2 sequence (whole entry): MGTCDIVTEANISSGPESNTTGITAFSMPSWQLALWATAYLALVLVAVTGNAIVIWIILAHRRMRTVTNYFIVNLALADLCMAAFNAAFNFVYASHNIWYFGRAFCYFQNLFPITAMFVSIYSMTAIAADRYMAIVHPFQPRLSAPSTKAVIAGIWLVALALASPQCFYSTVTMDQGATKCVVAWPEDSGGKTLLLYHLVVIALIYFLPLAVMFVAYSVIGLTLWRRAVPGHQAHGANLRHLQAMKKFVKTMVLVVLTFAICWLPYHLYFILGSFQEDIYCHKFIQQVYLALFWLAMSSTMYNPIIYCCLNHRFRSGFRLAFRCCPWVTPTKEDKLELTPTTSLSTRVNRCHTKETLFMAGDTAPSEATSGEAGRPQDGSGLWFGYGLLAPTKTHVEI
Nature of the test: Inhibition of [3H]neurokinin A binding to human recombinant NK2 receptor in CHO cells at 0.3 uM. The class given is cell-based. An outline of the steps:
(§1)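 Competition binding used membranes of CHO cells carrying recombinant human NK2 receptor. [³H]neurokinin A was the ligand, at a concentration near its experimentally derived Kd. Data are the average of two or three independent determinations.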

Test [3] addresses T2, Substance-K receptor (Homo sapiens). Nature of the test: Inhibition of [3H]neurokinin A binding to human recombinant NK2 receptor in CHO cells at 3 uM. The test is classed as cell-based. Summed up:
as §1

Test [4] addresses T1, Neuromedin-K receptor. Nature of the test: Displacement of [125I]neurokinin B from human recombinant NK3 receptor in CHO cells.

Substance-P receptor, sequence (P25103 whole entry): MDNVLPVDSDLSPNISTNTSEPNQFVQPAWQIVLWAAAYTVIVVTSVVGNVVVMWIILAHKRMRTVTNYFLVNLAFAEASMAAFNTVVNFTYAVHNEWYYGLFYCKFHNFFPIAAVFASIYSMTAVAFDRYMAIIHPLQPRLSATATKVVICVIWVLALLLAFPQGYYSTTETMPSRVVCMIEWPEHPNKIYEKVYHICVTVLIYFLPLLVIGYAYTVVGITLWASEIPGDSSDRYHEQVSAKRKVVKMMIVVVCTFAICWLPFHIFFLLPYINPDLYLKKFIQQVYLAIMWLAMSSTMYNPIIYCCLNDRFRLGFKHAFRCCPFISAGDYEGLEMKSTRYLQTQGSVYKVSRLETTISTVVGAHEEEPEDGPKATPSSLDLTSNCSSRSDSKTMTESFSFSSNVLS

In general, Ki refers to the dissociation constant of the complex between target and ligand, obtained from inhibition or displacement. As a reminder, the inhibition in vivo is how much of the control response was suppressed. Read a high inhibition in vivo as a strong effect. Regarding `C[C@@H](OCC1(c2ccccc2)CC(NCc2n[nH]c(O)n2)C1)c1cc(C(F)(F)F)cc(C(F)(F)F)c1` (stereo partly drawn), the Ki on Substance-P receptor came to 0.5 nM. In the test on Meriones unguiculatus, this compound registered an inhibition in vivo at 1 mg/kg of 22%.

Turning to `C[C@@H](OC[C@]1(c2ccccc2)C[C@](N)(C(N)=O)C1)c1cc(C(F)(F)F)cc(C(F)(F)F)c1`, the Ki on Substance-P receptor came to 1 nM. Moreover, in the test with Meriones unguiculatus, the inhibition in vivo at 1 mg/kg turned out to be 81%.

Regarding `C[C@@H](OCC1(c2ccccc2)CC(=O)C1)c1cc(C(F)(F)F)cc(C(F)(F)F)c1`, on Substance-P receptor, the Ki stood at 2.4 nM. This compound came in with an inhibition in vivo at 1 mg/kg in the test on Meriones unguiculatus of 11%.

As for `C[C@@H](OC[C@]1(c2ccccc2)C[C@](N)(C(=O)N2CCCC2)C1)c1cc(C(F)(F)F)cc(C(F)(F)F)c1`, on Substance-P receptor, the Ki turned out to be 1.3 nM. In the test with Meriones unguiculatus, this compound returned an inhibition in vivo at 1 mg/kg of 13%.

`C[C@@H](OC[C@]1(c2ccccc2)C[C@H](N2CCCC2=O)C1)c1cc(C(F)(F)F)cc(C(F)(F)F)c1`: the Ki on Substance-P receptor was 0.3 nM. In the test with Meriones unguiculatus, the inhibition in vivo at 1 mg/kg was found to be 3%.

With `C[C@@H](OC[C@]1(c2ccccc2)C[C@](N)(C(=O)N2CCCCC2)C1)c1cc(C(F)(F)F)cc(C(F)(F)F)c1`, the Ki at Substance-P receptor amounted to 1.3 nM. Moreover, in the test with Meriones unguiculatus, the inhibition in vivo at 1 mg/kg is 15%.

As usually defined, the inhibition is the relative decrease from the control value, in per cent. As to `CNC(=O)[C@]1(N)C[C@@](CO[C@H](C)c2cc(C(F)(F)F)cc(C(F)(F)F)c2)(c2ccccc2)C1`, the Ki on Substance-P receptor was determined as 1 nM; on Neuromedin-K receptor [1], 2000 nM. The compound also showed an inhibition in vivo at 1 mg/kg in the test with Meriones unguiculatus of 98%. The inhibition in test [2] worked out at 1.2%.

On to `CNC(=O)[C@]1(N)C[C@](CO[C@H](C)c2cc(C(F)(F)F)cc(C(F)(F)F)c2)(c2ccccc2)C1`, for which the Ki on Substance-P receptor amounted to 0.5 nM. The compound also gave an inhibition in vivo at 1 mg/kg in the test with Meriones unguiculatus of 58%.

In the case of `C[C@@H](OC[C@]1(c2ccccc2)C[C@@H](N2CCCC2=O)C1)c1cc(C(F)(F)F)cc(C(F)(F)F)c1` (mixture of isomers), on Substance-P receptor, the Ki worked out at 0.4 nM. In the test on Meriones unguiculatus, this compound returned an inhibition in vivo at 1 mg/kg of 41%.

As to `C[C@@H](OC[C@]1(c2ccccc2)C[C@](N)(C(=O)N(C)C)C1)c1cc(C(F)(F)F)cc(C(F)(F)F)c1`, the Ki on Substance-P receptor was found to be 3.3 nM. In the test with Meriones unguiculatus, this compound yielded an inhibition in vivo at 1 mg/kg of 79%.

For `CC(=O)N[C@H]1C[C@](CO[C@H](C)c2cc(C(F)(F)F)cc(C(F)(F)F)c2)(c2ccccc2)C1`, the results for the Ki on Substance-P receptor and on Neuromedin-K receptor [4] were 0.4 nM and 2130 nM, respectively. In the test on Meriones unguiculatus, at 1 mg/kg the inhibition in vivo was 25%. Moreover, the inhibition in test [3] worked out at 23%.

In the case of `CC(=O)N[C@H]1C[C@@](CO[C@H](C)c2cc(C(F)(F)F)cc(C(F)(F)F)c2)(c2ccccc2)C1`, the Ki on Substance-P receptor worked out at 0.1 nM; on Neuromedin-K receptor [4], 631 nM. Moreover, the inhibition in vivo at 1 mg/kg in the test with Meriones unguiculatus was 23%. Moreover, the inhibition in test [3] was determined as 26%.

For the compound `C[C@@H](OCC1(c2ccccc2)CC(NCc2ccccc2)C1)c1cc(C(F)(F)F)cc(C(F)(F)F)c1` (stereo partly drawn), the Ki at Substance-P receptor came out at 0.3 nM. In addition, in the test with Meriones unguiculatus, the inhibition in vivo at 1 mg/kg worked out at 25%.

In the case of `C[C@@H](OCC1(c2ccccc2)CC(N)C1)c1cc(C(F)(F)F)cc(C(F)(F)F)c1` (stereo partly drawn), the Ki at Substance-P receptor was 0.02 nM; at Neuromedin-K receptor [1], 4050 nM. 1 mg/kg produced 21% inhibition in vivo with Meriones unguiculatus. Further, the inhibition in test [3] turned out to be 25%.

In the case of `C[C@@H](OC[C@]1(c2ccccc2)C[C@@](N)(C(N)=O)C1)c1cc(C(F)(F)F)cc(C(F)(F)F)c1`, the Ki on Substance-P receptor was determined as 0.43 nM. In the test on Meriones unguiculatus, 1 mg/kg produced 30% inhibition in vivo.
